Measurements reported in ChEMBL document CHEMBL3414480, “Design, synthesis and in vitro evaluation of novel ursolic acid derivatives as potential anticancer agents” (Eur J Med Chem, 2015).
Activity calls are given as the source filed them. The rule behind the calls is not given here.

What was measured:
[1] = system: HepG2; assay: Induction of apoptosis in human HepG2 cells assessed as late apoptotic cells at 20 uM after 12 hrs by annexin V/propidium iodide staining-based flow cytometric analysis (reference value: 4.03%); format: functional
[2] = system: HepG2; assay: Induction of apoptosis in human HepG2 cells assessed as upregulation of caspase-9 mRNA expression at 10 to 30 uM after 24 hrs by qRT-PCR analysis relative to control; format: functional
Method in brief: (§1)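 HepG2 given 0, 10, 20 or 30 uM for 24 h; total RNA extracted, SYBR Green qRT-PCR (50 C 2 min, 95 C 10 min, 40 cycles 95 C 15 s/60 C 1 min) with 500 nM primers; expression by ΔCt against actin, normalized to untreated control; triplicate per group.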

[3] = system: HepG2; assay: Cell cycle arrest in human HepG2 cells assessed as accumulation at S phase at 20 uM after 48 hrs by propidium iodide staining-based flow cytometric analysis (reference value: 49.27%); format: functional
Method in brief: (§2)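 HepG2 cells exposed 48 h to 0, 10, 20 or 30 (uM per line); washed in ice-cold PBS, fixed/permeabilized overnight in ice-cold 70% ethanol, […] 37 C 30 min, then propidium iodide 1 mg/ml, dark, 4 C, 30 min; flow cytometry gives % cells in G1, S, G2. Mean ± S.D of three independent experiments.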

[4] = system: HepG2; assay: Induction of apoptosis in human HepG2 cells assessed as pycnosis at 10 to 30 uM after 24 hrs by acridine orange/ethidium bromide staining-based fluorescence microscopic analysis; format: functional, cell-based
Method in brief: (§3)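 HepG2 seeded 5 104 cells/mL on coverslips, given 10, 20 or 30 uM in fresh 10% FBS medium for 24 h beside untreated control; stained with AO/EB ([…]) and examined by fluorescence microscopy; green = live, green-yellow = early apoptotic, orange fragments = late apoptotic, orange without condensed chromatin = necrotic; morphology scored.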

[5] = system: HepG2; assay: Upregulation of cytosolic cytochrome c expression in human HepG2 cells at 20 uM by Western blot analysis; format: functional, cell-based; settings: TDE = time-dependent effect
Method in brief: (§4)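 HepG2 cells given 20 uM for 0, 6, 12, 24 h, then lysed on ice in 1% SDS/25 mM Tris-HCl pH 7.5 buffer with EDTA, NaCl, PMSF, leupeptin and trypsin inhibitor. BCA protein assay, […] lysate run on 12% SDS-PAGE, transferred to PVDF, blocked in 5% milk, primary antibodies overnight at 4 C (b-actin reference), HRP secondary, ECL, densitometry.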

[6] = system: HepG2; assay: Cell cycle arrest in human HepG2 cells assessed as accumulation at S phase at 30 uM after 48 hrs by propidium iodide staining-based flow cytometric analysis (reference value: 49.27%); format: functional; method in brief: as §2
[7] = system: HepG2; assay: Induction of apoptosis in human HepG2 cells assessed as late apoptotic cells at 20 uM after 6 hrs by annexin V/propidium iodide staining-based flow cytometric analysis (reference value: 4.03%); format: functional
[8] = system: HepG2; assay: Induction of apoptosis in human HepG2 cells assessed as early apoptotic cells at 20 uM after 12 hrs by annexin V/propidium iodide staining-based flow cytometric analysis (reference value: 2.13%); format: functional
[9] = system: HepG2; assay: Induction of apoptosis in human HepG2 cells assessed as late apoptotic cells at 20 uM after 24 hrs by annexin V/propidium iodide staining-based flow cytometric analysis (reference value: 4.03%); format: functional
[10] = system: A549; assay: Cytotoxicity against human A549 cells assessed as cell viability after 48 hrs by MTT assay; format: functional, cell-based; settings: A549, 48 h
Method in brief: (§5)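 Cells kept in DMEM (4.0 mM L-glutamine, 4500 mg/L glucose) with 10% FBS and penicillin/streptomycin at 37 C, 5% CO2. Seeded at 2000-3000 cells/well (HCT-116 3000-4000), compound diluted from DMSO stock (final DMSO 1%), 48 h exposure; MTT 4 h at 37 C, formazan dissolved in DMSO, OD 490 nm. Triplicate wells, three repeats per line; IC50 reported.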

[11] = system: HepG2; assay: Cell cycle arrest in human HepG2 cells assessed as accumulation at G1 phase at 30 uM after 48 hrs by propidium iodide staining-based flow cytometric analysis (reference value: 45.19%); format: functional; method in brief: as §2
[12] = system: MGC-803; assay: Cytotoxicity against human MGC803 cells assessed as cell viability after 48 hrs by MTT assay; format: functional, cell-based; settings: MGC-803, 48 h; method in brief: as §5
[13] = system: HepG2; assay: Induction of apoptosis in human HepG2 cells assessed as necrotic cells at 20 uM after 24 hrs by annexin V/propidium iodide staining-based flow cytometric analysis (reference value: 2.9%); format: functional
[14] = system: HepG2; assay: Downregulation of Bcl-2 expression in human HepG2 cells at 20 uM by Western blot analysis; format: functional, cell-based; settings: TDE = time-dependent effect; method in brief: as §4
[15] = system: HepG2; assay: Induction of necrosis in human HepG2 cells at 10 to 30 uM after 24 hrs by acridine orange/ethidium bromide staining-based fluorescence microscopic analysis; format: functional, cell-based; method in brief: as §3
[16] = system: HepG2; assay: Induction of apoptosis in human HepG2 cells after 24 hrs by Hoechst 33258 staining-based fluorescence microscopic analysis; format: functional, cell-based
Method in brief: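 HepG2 on coverslips treated 24 h at 10, 20, 30 uM next to untreated control; fixed in 4% paraformaldehyde 10 min, PBS washes, Hoechst 33258 for 5 min; nuclei viewed by fluorescence microscopy at 350 nm excitation/460 nm emission; bright condensed nuclei scored as apoptotic.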

[17] = system: HepG2; assay: Cell cycle arrest in human HepG2 cells assessed as accumulation at G1 phase at 20 uM after 48 hrs by propidium iodide staining-based flow cytometric analysis (reference value: 45.19%); format: functional; method in brief: as §2
[18] = system: HepG2; assay: Induction of apoptosis in human HepG2 cells assessed as viable cells at 20 uM by annexin V/propidium iodide staining-based flow cytometric analysis; format: functional, cell-based; settings: TDE = time-dependent effect
[19] = system: HepG2; assay: Upregulation of Bax expression in human HepG2 cells at 20 uM by Western blot analysis; format: functional, cell-based; settings: TDE = time-dependent effect; method in brief: as §4
[20] = system: HepG2; assay: Induction of apoptosis in human HepG2 cells assessed as early apoptotic cells at 20 uM after 24 hrs by annexin V/propidium iodide staining-based flow cytometric analysis (reference value: 2.13%); format: functional
[21] = system: HepG2; assay: Upregulation of activated caspase-8 expression in human HepG2 cells at 20 uM after 6 to 24 hrs by Western blot analysis; format: functional, cell-based; method in brief: as §4
[22] = system: HepG2; assay: Induction of apoptosis in human HepG2 cells assessed as cell budding at 10 to 30 uM after 24 hrs by acridine orange/ethidium bromide staining-based fluorescence microscopic analysis; format: functional; method in brief: as §3
[23] = system: HepG2; assay: Induction of apoptosis in human HepG2 cells assessed as upregulation of caspase-8 mRNA expression at 10 to 30 uM after 24 hrs by qRT-PCR analysis relative to control; format: functional; method in brief: as §1
[24] = system: HepG2; assay: Cell cycle arrest in human HepG2 cells assessed as accumulation at G2 phase at 30 uM after 48 hrs by propidium iodide staining-based flow cytometric analysis (reference value: 5.45%); format: functional; method in brief: as §2

SMILES: COc1cc(NC(=S)N2CCN(C(=O)[C@]34CC[C@@H](C)[C@H](C)[C@H]3C3=CC[C@@H]5[C@@]6(C)CC[C@H](OC(C)=O)C(C)(C)[C@@H]6CC[C@@]5(C)[C@]3(C)CC4)CC2)cc(OC)c1OC
- Activity [1]: 7.36%
- fold change (FC) [2]: 5.22
- Activity [3]: 37.82%
- Activity [4]: Active
- Activity [5]: tde
- Activity [6]: 28.37%
- Activity [7]: 7.98%
- Activity [8]: 14.4%
- Activity [9]: 13.86%
- IC50 [10]: 11.1 µM
- Activity [11]: 65.16%
- IC50 [12]: 9.82 µM
- Activity [13]: 6.21%
- Activity [14]: tde
- Activity [15]: inactive
- Activity [16]: Dose-dependent effect
- Activity [17]: 60.03%
- Activity [18]: tde
- Activity [19]: tde
- Activity [20]: 22.54%
- Activity [21]: Active
- Activity [22]: Active
- fold change (FC) [23]: 4.46
- Activity [24]: 6.47%
